# This excerpt belongs to a sample that is enriched for hits.
# MPTP inh: blocks calcium-induced mitochondrial swelling; inhibition, % at 10 µM; isolated mouse mitochondria, Ca2+ swelling absorbance, 30 min; 360,000 compounds, 1.4% hits;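 active = inhibition of 50% or more, scaled per plate between neutral and stimulator controls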;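 also: 0% = DMSO wells given calcium and 100% = 1 mM EGTA wells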
# DTT redox prof: compounds producing H2O2 with reducing agent – biochemical, NIH compound library profiling, artefact control for MLSCN library redox annotation, primary screen | DTT-dependent redox cycling H2O2, phenol red/HRP absorbance; 100% = 100 µM peroxide control, 0% = buffer | activation, % at 10 µM | 200,000 compounds, 0.03% hits | AID 878;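 active = activation of at least 50% relative to the plate's high and low controls in the primary single-dose screen; inactive = activation below 50%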;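 also: compound incubated with DTT at 0.8 mM final as the reducing agent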
# L major viab: Leishmania major promastigote growth inhibition; Leishmania major promastigotes, resazurin fluorescence viability; inhibition, % at 10 µM; 200,000 compounds, 9% hits; AID 1063; in the data active = inhibition above about 50%;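 also: promastigotes grown with compound for 44 hours at 28 °C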
# T cruzi inh: blocks replication of Trypanosoma cruzi; T. cruzi beta-gal in NIH3T3, luminescence, 90 h; inhibition, % (concentration not given with the values); 300,000 compounds, 1.4% hits;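 active = mean inhibition across valid replicates above about 55%, limit read from the data; inconclusive = mean below that limit but half or more replicates reach it; inactive = mean below it, under half of replicates reach it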;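 also: signal also drops with host cell toxicity which is not excluded here; 0% = plate median of DMSO wells and 100% = zero luminescence signal; higher percent means less beta-gal luminescence so fewer parasites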
#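 System: mouse NIH/3T3 fibroblasts infected with β-gal-expressing T. cruzi Tulahuen C4 / Input: NIH/3T3 cells, 5,000 per well / Buffer or medium: Low-serum DMEM with 2% FBS / Probe or stimulus: 5000 reporter trypomastigotes per well / Schedule: ≥90 h infection period, 3 h prior cell attachment / Measured by: GalScreen luminescence, 60 min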
# Hep lipid drop: modulators of hepatic lipid droplet formation; AML12 mouse hepatocytes, oleate lipid droplets, BODIPY imaging; inhibition, % at 6.5 µM; 240,000 compounds, 0.4% hits; AID 1656;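 active = lipid droplet intensity inhibited by at least 50%, with more than 500 cells counted; inconclusive = wells with under 300 cells, treated as cytotoxic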
#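 Material – mouse AML12 hepatocyte cell line, fixed after treatment · Compound dosing – one dose, 6.5 µM compound · Times – compound with oleate, overnight · Measured by – Image-based BODIPY and DAPI two-channel analysis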
# Rh123 counter: membrane potential counter-screen of mitochondrial pore inhibitors; AID 624504; 5,000 compounds, 78% hits; shares compounds with MPTP inh; inhibition, % at 10 µM; isolated mitochondria, Rhodamine 123 fluorescence; in the data active = inhibition above about 22%;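 also: 0% = DMSO vehicle and 100% = positive control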
# MPTP swell DR: dose response confirmation of mitochondrial permeability transition pore inhibitors; shares compounds with MPTP inh; isolated mitochondria swelling, absorbance; IC50, µM; 780 compounds, 58% hits; AID 651561; in the data active = IC50 below about 20 µM
# MPTP counter DR: MPTP inhibitor counter-screen activity, dose response | isolated mitochondria counterscreen, fluorescence read-out | IC50, µM | shares compounds with MPTP inh | 780 compounds, 49% hits; in the data active = IC50 below about 80 µM
# * hit, by the source's call; ? = inconclusive; . = no result shown.
SMILES,MPTP inh,DTT redox prof,L major viab,T cruzi inh,Hep lipid drop,Rh123 counter,others
Cc1ccc(/C=C2/SC(=S)N(c3ccc(S(=O)(=O)Nc4nccs4)cc3)C2=O)cc1,95.7*,.,.,-5.9,-2.2,74.6*,
Cc1nc2ccccc2c(N)c1C(=O)/C=C/c1ccccc1,95.5*,.,.,51.8,-11.0,84.4*,
Nc1ccc(O)c2c1C(=O)c1ccccc1C2=O,11.0,2.2,-2.5,8.2,28.1,.,
Cc1cc(C)c(NS(=O)(=O)c2ccccc2)c(C)n1,0.2,.,.,.,.,.,
Cc1c(Cl)cccc1NC(=S)NCCC(c1ccccc1)c1ccccc1,62.4*,4.3,42.7,20.4,-42.2,87.2*,
O=C1S/C(=C\c2ccc(O)c([N+](=O)[O-])c2)C(=O)N1c1ccccc1Cl,59.0*,0.9,-4.0,11.5,0.2,71.5*,
O=C(Nc1ccccc1)ON=C1CCCC1,0.1,0.2,5.0,16.8,-3.1,.,
COC(=O)C1=C(C)NC(=S)NC1c1ccc(-c2cc(Cl)ccc2Cl)o1 (stereo not drawn),9.7,.,.,31.0,-2.3,.,
O=C(Nc1cccc(Cl)c1)Nc1ccc(Br)cc1F,75.4*,9.2,67.6*,?,-15.0,82.1*,
CCN(CC)S(=O)(=O)c1cc([N+](=O)[O-])ccc1NNC(=O)Nc1ccc(F)cc1,85.6*,0.1,35.8,23.5,-19.4,91.6*,
CCOc1ccc(NC(=S)NCCCc2ccccc2)cc1,0.7,-0.4,-1.4,2.2,-7.1,.,
CN(C)CCNc1nc2sc3c(c2c(=O)n1-c1ccc(F)cc1)CCCCC3,-1.0,.,.,42.4,16.0,.,
Fc1cccc(NC(=S)Nc2ccc(Br)cc2)c1,110.2*,2.7,16.6,6.5,.,96.1*,
CCc1ccc(OC)c(S(=O)(=O)Nc2ccc(Cc3ccncc3)cc2)c1,79.0*,.,.,25.8,-15.0,83.3*,
CN(c1ccccc1)c1ccc(/C=C(\CCC(=O)O)c2nc3ccccc3s2)cc1[N+](=O)[O-],13.3,0.2,44.1,-13.9,-1.2,.,
O=C(NNC(=O)C1CC2CCC1C2)c1sc2ccccc2c1Cl (stereo not drawn),1.7,0.3,2.7,5.6,-6.8,.,
COc1ccccc1NC(=O)Cc1csc(NC(=S)Nc2ccccc2)n1,79.2*,-3.0,10.0,-4.3,.,71.1*,
NC(=O)CCC(NS(=O)(=O)c1ccc(Cl)cc1)C(=O)NCC1CCCCC1 (stereo not drawn),0.1,.,.,6.1,-6.9,.,
Cn1nc(C(=O)OCc2ccc(F)cc2)c2ccccc2c1=O,0.2,-0.3,-4.4,-10.5,2.7,.,
N#C/C(=C(/O)c1ccccc1F)c1nc2cc(C(F)(F)F)ccc2s1,95.7*,-0.7,-2.4,.,-3.3,92.0*,
O=C(O)c1cc(-c2ccc3c(c2)OCO3)nc2ccc(Cl)cc12,0.9,.,.,1.0,1.2,.,
Fc1ccccc1CNC(=S)Nc1cccc(C(F)(F)F)c1,73.8*,0.2,18.6,7.5,-5.9,97.3*,
CCN1CCN(c2cc(N3CCc4ccccc4C3)c(F)cc2[N+](=O)[O-])CC1,103.5*,-0.2,60.5*,27.7,6.0,-11.6,
CSc1ccc2c(c1)N(CCC1CCCCN1C)c1ccccc1S2 (stereo not drawn),85.4*,1.4,99.2*,30.7,1.3,-22.1,MPTP swell DR=4.79*;MPTP counter DR=56*
CC[C@@H](C(=O)[C@@H](C)[C@@H](O)[C@H](C)CCc1ccc(C)c(O)c1C(=O)O)[C@H]1O[C@](CC)([C@H]2CC[C@](O)(CC)[C@H](C)O2)C[C@@H]1C,103.5*,.,.,36.5,-20.4,83.6*,
SMILES,MPTP inh,DTT redox prof,L major viab,T cruzi inh,Hep lipid drop,Rh123 counter,others
Cc1nc(CN2CCN(Cc3nc(C(c4ccccc4)c4ccccc4)no3)CC2)cs1,-1.8,1.0,-0.3,2.4,-10.1,.,
O=C1NC(=S)/C(=C\c2ccc(-c3ccccc3Cl)o2)S1,91.3*,0.4,10.8,-0.8,9.7,37.4*,
O=C(Nc1ccc2c(c1)OCO2)C1Cc2c(-c3ccccc3Oc3ccccc3)ccnc2O1 (stereo not drawn),3.2,.,.,.,.,.,
COc1cc(NC(=S)NCCC(c2ccccc2)c2ccccc2)cc(OC)c1,77.8*,0.4,46.6,61.6*,-32.0,92.3*,
CCOc1cc(CNC2CCCC2)cc(Cl)c1OCc1ccccc1,68.1*,2.4,96.9*,43.0,.,-2.9,MPTP swell DR=3.12*;MPTP counter DR=48.8*
CCN1C(=O)[C@H]2[C@@H](c3ccc(OC)cc3)N[C@]3(CCCN(Cc4ccc(OC)cc4)C3=O)[C@H]2C1=O,-2.2,.,.,.,.,.,
O=C(c1ccc2c(c1)OCO2)C1CCCN(Cc2c(F)ccc(F)c2F)C1 (stereo not drawn),-1.0,.,.,16.2,-1.7,.,
Cc1cc(=O)oc2cc(OCC(=O)NC3CCN(Cc4ccccc4)CC3)ccc12,0.0,.,.,45.1,-8.2,.,
COc1ccc(Cc2noc(CN3CCN(Cc4csc(C)n4)CC3)n2)cc1OC,-2.1,-1.4,2.2,-2.3,-6.3,.,
COc1ccc(O)c(/C=N/NC(=O)c2cccc(N3CCCC3=O)c2)c1,-0.8,.,.,19.1,15.6,.,
Cc1cc(C(=O)Nn2c(-c3ccc(Br)cc3)nc3ccccc3c2=O)ccc1[N+](=O)[O-],67.0*,-0.1,5.0,15.8,-3.1,86.6*,
CC(C)C[C@H](N)c1cn([C@@H](Cc2cc3ccccc3[nH]2)C(=O)N2CCNCC2)nn1,92.1*,1.1,-5.0,-18.2,-8.4,-11.6,MPTP swell DR=4.87*;MPTP counter DR=>80
CC(C)NC(=O)C1(C)CCCN1C(=O)c1ccc2c(c1)C(C)(C)CCC2(C)C (stereo not drawn),1.2,.,.,.,.,.,
Fc1cccc(Nc2nc(-c3ccncc3)nc3ccccc23)c1,84.6*,0.4,60.8*,36.9,20.3,85.2*,
O=C(N/N=C/c1cc([N+](=O)[O-])ccc1O)c1c[nH]c2ccccc12,5.0,.,.,4.3,-0.5,.,
Cn1cc(CNCc2ccc(OC(F)(F)F)cc2)c(-c2ccc3c(c2)OCCO3)n1,101.6*,-1.8,26.9,-6.3,-37.6,96.3*,
Cc1ccc(S(=O)(=O)NNC(=O)Nc2ccc(Cl)c(Cl)c2)cc1,86.2*,0.0,-4.2,3.2,-5.3,97.1*,
COc1ccc(Nc2nc3ccccc3nc2NS(=O)(=O)c2cccs2)cc1,61.0*,-3.4,-0.6,-12.2,.,63.7*,
COc1ccc(C(=O)NCC(=O)N2CCN(C(=O)c3ccco3)CC2)cc1,-2.1,.,.,-10.1,30.8,.,
CNC(=S)N/N=C/c1ccc(OCC(=O)Nc2c(C)cc(C)cc2C)c(OC)c1,-0.2,0.4,-1.9,-11.4,-0.7,.,
COc1ccc(CCNC(=O)C2CCCN(Cc3nc(-c4ccccc4C)oc3C)C2)cc1OC (stereo not drawn),59.2*,-5.8,92.0*,46.5,.,7.8,MPTP swell DR=18.3*;MPTP counter DR=35.4*

# Screening data as filed in PubChem.
